Only some compounds are listed: those with a hit (about 2.9% of all), similar ones and a draw of the others.
MEKK2mut PB1 HTS – MEK5 binding signal on mutant MEKK2 PB1, primary screen, biochemical, multiplex bead flow cytometry, Alexa488-MEK5; Alexa488-MEK5 binding to MEKK2 mutant; percent response, % at 10 µM; 290,000 tested, 0.35% active; in the data active means percent response above about 24%, passing the limit was not always enough
MEKK3 PB1 HTS – modulators of MEKK3-MEK5 PB1 binding, primary screen, biochemical, wildtype MEKK3, multiplex bead flow cytometry, Alexa488-MEK5; Mitogen-activated protein kinase kinase kinase 3 (Homo sapiens), Q99759; bead-based flow cytometry, Alexa488-MEK5 binding to MEKK3; actives lie on both sides; 0 = blocked by unlabeled MEK5, 100 = vehicle; binding response (% of control), % at 10 µM; 290,000 tested, 1.4% active; AID 1529, 2009;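 active means binding response more than 3 SD above or below the average of its plate-row segment, actives on both sides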;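 further: Alexa488 bead fluorescence after subtracting the streptavidin-only scavenger bead signal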
Apaf1 inhib – inhibitors of human Apaf-1 apoptosome, primary screen, biochemical, DEVD-Rh110 fluorescence, uHTS; 330,000 tested, 0.71% active; reconstituted apoptosome caspase-3 activity; inhibition, % at 20 µM; active means inhibition of at least 40% at 20 µM
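Material: biochemical Apaf-1 apoptosome reconstitution. Medium: Hepes buffer, pH 7.5. Also added: cytochrome c activation, bis-DEVD rhodamine 110 substrate. Timing: 30 min compound preincubation, 50 min activation, room temperature. Measured by: rhodamine 110 fluorescence at Ex 480/Em 540 nm.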
MEKK2wt PB1 HTS – modulators of MEK5 binding to wildtype MEKK2, primary screen, biochemical, multiplex bead flow cytometry, Alexa488-MEK5 | Mitogen-activated protein kinase kinase kinase 2 (Homo sapiens), Q9Y2U5 | Alexa488-MEK5 binding to MEKK2 WT; actives lie on both sides | binding response (% of control), % at 10 µM | 290,000 tested, 1.1% active; in the data active means binding response below about 67% or above about 130%
UBC13 inh – UBC13 polyubiquitin chain formation inhibitors, primary screen, biochemical, TR-FRET, uHTS; Ubiquitin-conjugating enzyme E2 N (Homo sapiens), P61088; 330,000 tested, 0.47% active; inhibition, % at 20 µM; in the data active means inhibition above about 45%, passing the limit was not always enough
Target sequence (P61088 whole entry, looked up): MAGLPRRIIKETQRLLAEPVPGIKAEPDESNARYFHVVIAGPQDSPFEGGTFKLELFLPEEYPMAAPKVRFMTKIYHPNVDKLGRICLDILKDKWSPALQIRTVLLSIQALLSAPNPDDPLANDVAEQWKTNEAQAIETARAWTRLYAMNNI
Apaf-1 inh conf – Apaf-1 inhibitors, single-dose retest, confirmation, biochemical, fluorescence, DEVD-Rh110, 20 µM | shares compounds with Apaf1 inhib | reconstituted apoptosome, caspase-3 DEVD-Rh110 fluorescence | inhibition, % at 20 µM | 1,800 tested, 25% active;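 active means mean inhibition of at least 40% at 20 µM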
Rh110 quench – Rh110 fluorescence interference by putative Apaf-1 inhibitors, confirmation, artefact control for Apaf-1 inhibitor project, biochemical, 20 µM. shares compounds with Apaf1 inhib. quenched caspase reaction. activation (fluorescence interference), % at 20 µM. 1,800 tested, under 10 active. AID 504615, 2011;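 active means signal rise of 40% or more at 20 µM, treated as a fluorescence artifact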
Fluor interf inh – fluorescence interference of Apaf-1 inhibitor hits, dose response, artefact control for Apaf-1 inhibitor project | IC50, µM | 460 tested, under 10 active | fluorescence interference counterscreen, Apaf-1 assay format | shares compounds with Apaf1 inhib; call rule not given here
Of the large screens only hits and unclear results are named; the others gave an inactive call (follow-up assays come after a bar, where shown); ! = not active in a repeat.

CCn1c(SCC(=O)c2ccc(Cl)cc2)nnc1-c1ccoc1C	none
COc1ccccc1C1/C(=C(\O)c2ccc3c(c2)OCCO3)C(=O)C(=O)N1CCCn1ccnc1 (centres undefined)	Apaf1 inhib 45 | Apaf-1 inh conf inactive | Rh110 quench inactive
CCOCC(=O)Nc1ccccc1C(=O)O	none
CN1C(C(=O)NCC2CC2)CC2Cn3c(nc4cc5ccccc5cc43)C21 (centres undefined)	Apaf1 inhib 41 | Apaf-1 inh conf inactive | Rh110 quench inactive
Cc1ccc(-n2nc(C)c3c2OC(N)=C(C#N)C3c2ccoc2)cc1 (centres undefined)	Apaf1 inhib 81.0 | Apaf-1 inh conf inactive | Rh110 quench inactive
Cc1cc(C)c2nc(N(CCN(C)C)C(=O)c3ccc(S(=O)(=O)N(C)CC4CCCO4)cc3)sc2c1 (centres undefined)	Apaf1 inhib 49 | Apaf-1 inh conf inactive | Rh110 quench inactive
O=C(c1ccco1)N1CCN(C(=O)c2cn(-c3ccccc3)nc2-c2ccc(F)cc2)CC1	Apaf1 inhib 72.0 (no result: MEKK2mut PB1 HTS, MEKK3 PB1 HTS, MEKK2wt PB1 HTS) | Apaf-1 inh conf inactive | Rh110 quench inactive
O=C(CO)N/N=C/c1cccc(Cl)c1Cl	none
COc1ccc(NC(=O)NNc2cc(N3CCOCC3)nc(N3CCOCC3)n2)cc1	Apaf1 inhib 51.6 | Apaf-1 inh conf inactive | Rh110 quench inactive
Cc1ncoc1C(=O)N1CCCC(N2CCN(c3cccc(C(F)(F)F)c3)CC2)C1 (centres undefined)	none
COC(C(=O)Nc1ccnn1C1CCN(Cc2ccc(C)s2)CC1)c1ccccc1 (centres undefined)	none
C=CCc1cccc(/C=N/NC(=O)CNc2ccccc2OC)c1O	none
COc1cccc2c1C(=O)c1ccc3ccccc3c1C2=O	Apaf1 inhib 72 | Apaf-1 inh conf inactive | Rh110 quench inactive
COc1ccc(CCNC(=O)C(=O)NCC2CCCN2S(=O)(=O)c2ccc(OC)cc2)cc1 (centres undefined)	Apaf1 inhib 61.1 (no result: MEKK2mut PB1 HTS, MEKK3 PB1 HTS, MEKK2wt PB1 HTS) | Apaf-1 inh conf inactive | Rh110 quench inactive
COc1c2c(cc3ccc(=O)oc13)CCO2	none
CN(CC(=O)NCCc1ccc(F)cc1)Cc1ccc(Br)cc1	none
N#Cc1cc2ccc(N3CCOCC3)cc2cc1C#N	Apaf1 inhib 82 | Apaf-1 inh conf inactive | Rh110 quench inactive
CCN(CC)S(=O)(=O)c1cccc(NC(=O)C2SC(=Nc3ccc(C)cc3C)C(C(=O)NCC3CCCO3)=C2N)c1 (centres undefined)	Apaf1 inhib 45.2 | Apaf-1 inh conf inactive | Rh110 quench inactive
CCOc1ccc(NC(=O)Nc2cc(C(C)C)ccc2C)cc1	none
COc1ccc2ccn(S(=O)(=O)c3ccccc3)c2c1	none
COc1ccc(S(=O)(=O)N2CCCC2)cc1NC(=O)c1ccccc1F	none
O=C(NC1CCN(Cc2ccccc2)CC1)c1ccccc1	none
CC(Nc1cccc2ccccc12)C(=O)N/N=C/c1ccccn1 (centres undefined)	Apaf1 inhib 95.3 | Apaf-1 inh conf inactive | Rh110 quench inactive
c1cc2c3c(cccc3c1)NC1(CCCCCC1)N2	Apaf1 inhib 49 | Apaf-1 inh conf 57 | Rh110 quench inactive | Fluor interf inh inactive
CC1=NN(c2ccccc2)C(=O)/C1=C/c1cccs1	Apaf1 inhib 89.9 | Apaf-1 inh conf inactive | Rh110 quench inactive
COc1ccc(CCN(C)C(=O)c2cccc(S(=O)(=O)NCc3ccccc3)c2)cc1OC	Apaf1 inhib 56.7 | Apaf-1 inh conf inactive | Rh110 quench inactive
O=C(/C=C/c1ccc(O)cc1)c1ccc(NC2=C(N3CCCCC3)C(=O)c3ccccc3C2=O)cc1	Apaf1 inhib 76 | Apaf-1 inh conf 95 | Rh110 quench inactive | Fluor interf inh inactive
O=C(c1ccccc1F)N(Cc1nc2ccccc2c(=O)[nH]1)C1CCCC1	none
CCCc1[nH]nc2c1C(c1ccc(OC)c(CSC3=NCCS3)c1)C(C#N)=C(N)O2 (centres undefined)	Apaf1 inhib 41.0 | Apaf-1 inh conf 42.9 | Rh110 quench inactive | Fluor interf inh inactive
CC1(c2ccc(OC(F)F)cc2)NC(=O)N(CC(=O)Nc2ccc(N3CCCCC3)cc2)C1=O (centres undefined)	Apaf1 inhib 53 (no result: MEKK2mut PB1 HTS, MEKK3 PB1 HTS, MEKK2wt PB1 HTS) | Apaf-1 inh conf inactive | Rh110 quench inactive
Cc1ccc2oc(=O)c3cc(C(=O)NCCCN4CCCCCC4)sc3c2c1	none
CCCCC1=CC2=C(c3ccco3)C(=O)C(C)(OC(=O)c3ccc(OC)cc3)C(=O)C2=CN1C1CC1 (centres undefined)	Apaf1 inhib 40.1 | Apaf-1 inh conf inactive | Rh110 quench inactive
O=C(Nc1ccccc1F)c1ccc(C(=O)c2ccccc2)cc1	none
COc1ccccc1NC1=C(N2CCCCC2)C(=O)c2ccccc2C1=O	Apaf1 inhib 95 | Apaf-1 inh conf 95 | Rh110 quench inactive | Fluor interf inh inactive
Nc1[nH]n(-c2ccccc2)c(=O)c1N=Nc1ccc2c(c1)OCO2	none
CC(C)(C)c1ccc(C(=O)NNc2cc(N3CCOCC3)nc(N3CCOCC3)n2)cc1	none
CCC(CO)Oc1cc(NCc2ccc(C)cc2)c2ncn(C(C)C)c2c1 (centres undefined)	Apaf1 inhib 41.0 (no result: MEKK2mut PB1 HTS, MEKK3 PB1 HTS, MEKK2wt PB1 HTS) | Apaf-1 inh conf inactive | Rh110 quench inactive
COC1=C(Nc2ccc(C)cc2)C(=O)c2ccccc2C1=O	Apaf1 inhib 61 | Apaf-1 inh conf inactive | Rh110 quench inactive
Cc1ccc(NC2=C(N3CCCCC3)C(=O)c3ccccc3C2=O)cc1	Apaf1 inhib 81 | Apaf-1 inh conf 95 | Rh110 quench inactive | Fluor interf inh inactive
C=CCc1cccc(/C=N/NC(=O)CNc2cccc3ccccc23)c1O	Apaf1 inhib 96.4 | Apaf-1 inh conf inactive | Rh110 quench inactive
CC1=Nc2cccc3cccc(c23)N1	none
Cn1nc(C(=O)NC(C)(C)C)c2ccccc21	none
CC1=NN(c2ccccc2)C(=O)/C1=C\c1ccc(Br)s1	Apaf1 inhib 96.0 | Apaf-1 inh conf inactive | Rh110 quench inactive
Cc1[nH]n(-c2ccccc2)c(=O)c1N=Nc1cccc(S(=O)(=O)N2CCOCC2)c1	Apaf1 inhib 46 | Apaf-1 inh conf inactive | Rh110 quench inactive

From PubChem BioAssay
